Key:
[1] = In vitro maximum inotropic effect on contractile force of an electrically driven guinea pig left atrium.; type: functional, Cavia porcellus, Cardiac atrium
Method in brief: (§1)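 Isolated guinea pig atria in solution bubbled with 95% O2/5% CO2, field-stimulated by platinum electrodes at 1 Hz (1 ms square pulses, twice threshold voltage). After 60 min equilibration, cumulative concentrations added, each held until maximal response or arrhythmia.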

[2] = Percent increase in force of contraction in vitro determined using electrically driven guinea pig left atrium.; type: functional; settings: Cavia porcellus, Cardiac atrium; method in brief: as §1
Cavia porcellus = organism: Cavia porcellus; experiment: Concentration producing 50% of the maximal increase in the force of contraction in isolated guinea pig left atrium; type: functional; settings: Cardiac atrium; method in brief: as §1
[3] = biological target: Sodium/potassium-transporting ATPase; experiment: In vitro inhibitory concentration against dog kidney Na+/K+ ATPase; type: protein-complex assay, Canis lupus familiaris
Method in brief: (§2)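 Na+,K+-ATPase isolated and purified from dog kidney. Inhibition measured as percent hydrolysis of 32P-ATP with versus without compound. […] Single-concentration entries report percent inhibition at the stated concentration. Compounds tested within 1–4 h of dissolution.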

[4] = biological target: Sodium/potassium-transporting ATPase subunit alpha-1 (Canis lupus familiaris, UniProt P50997); experiment: In vitro inhibitory concentration against dog kidney Na+,K+-ATPase
Method in brief: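 Na+,K+-ATPase isolated and purified from dog kidney. Inhibition measured as percent hydrolysis of 32P-ATP with versus without compound. Single-concentration entries report percent inhibition at the stated concentration. Compounds tested within 1–4 h of dissolution.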

[5] = Compound at 100 uM was tested in vitro for the inhibition of dog kidney Na+/K+ ATPase; settings: Canis lupus familiaris, target entry is the homologue from another species; method in brief: as §2

| Structure (SMILES) | Concentration giving maximal inotropic effect [1] [µM] | Emax [2] [%] | EC50 (Cavia porcellus) [µM] | IC50 [3] [µM] | IC50 [4] [µM] | inhibition [5] [%] |
| --- | --- | --- | --- | --- | --- | --- |
| CC(/C=N/OCCO)=C\[C@H]1CC[C@]2(O)[C@@H]3CC[C@@H]4C[C@@H](O)CC[C@]4(C)[C@H]3CC[C@]12C | 300 | 175 | 23 | 7.9 | – | – |
| CN(C)CCCO/N=C1\CC[C@]2(O)[C@@H]3CC[C@@H]4C[C@@H](O)CC[C@]4(C)[C@H]3CC[C@]12C | – | – | – | > 100 | – | – |
| C[C@]12CC[C@H](O)C[C@H]1CC[C@@H]1[C@@H]2CC[C@]2(C)/C(=C/C=N\OCCN)CC[C@]12O | 100 | 136 | 18 | 2 | – | – |
| CO/N=C/[C@H]1CC[C@]2(O)[C@@H]3CC[C@@H]4C[C@@H](O)CC[C@]4(C)[C@H]3CC[C@]12C | – | – | – | 32 | – | – |
| CN(C)CCCO/N=C/C=C1\CC[C@]2(O)[C@@H]3CC[C@@H]4C[C@@H](O)CC[C@]4(C)[C@H]3CC[C@]12C | – | – | – | 160 | – | – |
| CCCO/N=C/C=C/[C@H]1CC[C@]2(O)[C@@H]3CC[C@@H]4C[C@@H](O)CC[C@]4(C)[C@H]3CC[C@]12C | – | – | – | 10 | – | – |
| C[C@]12CC[C@H](O)C[C@H]1CC[C@@H]1[C@@H]2CC[C@]2(C)[C@@H](/C=C/C=C/CCCN)CC[C@]12O | 0.1 | 73 | 0.035 | – | 0.32 | – |
| C[C@]12CC[C@H](O)C[C@H]1CC[C@@H]1[C@@H]2CC[C@]2(C)[C@@H](CCCCCCCN)CC[C@]12O | 100 | 43 | – | – | 1.25 | – |
| CO/N=C/C=C/[C@H]1CC[C@]2(O)[C@@H]3CC[C@@H]4C[C@@H](O)CC[C@]4(C)[C@H]3CC[C@]12C | – | – | – | 4 | – | – |
| CN(C)CCCO/N=C/[C@H]1CC[C@]2(O)[C@@H]3CC[C@@H]4C[C@@H](O)CC[C@]4(C)[C@H]3CC[C@]12C | – | 235 | 1.3 | 0.25 | – | – |
| CN(C)CCO/N=C1\CC[C@]2(O)[C@@H]3CC[C@@H]4C[C@@H](O)CC[C@]4(C)[C@H]3CC[C@]12C | – | – | – | > 100 | – | – |
| CN(C)CCCCO/N=C1\CC[C@]2(O)[C@@H]3CC[C@@H]4C[C@@H](O)CC[C@]4(C)[C@H]3CC[C@]12C | – | – | – | > 100 | – | – |
| CC(/C=N/OCCCCN)=C\[C@H]1CC[C@]2(O)[C@@H]3CC[C@@H]4C[C@@H](O)CC[C@]4(C)[C@H]3CC[C@]12C | – | 106 | 4 | 1.26 | – | – |
| C/C(C=O)=C\[C@H]1CC[C@]2(O)[C@@H]3CC[C@@H]4C[C@@H](O)CC[C@]4(C)[C@H]3CC[C@]12C | – | – | – | – | 1.58 | – |
| C[C@]12CC[C@H](O)C[C@H]1CC[C@@H]1[C@@H]2CC[C@]2(C)[C@@H](CCC=O)CC[C@]12O | – | – | – | – | 40 | – |
| C[C@]12CC[C@H](O)C[C@H]1CC[C@@H]1[C@@H]2CC[C@]2(C)/C(=C/C=N\OCCCN)CC[C@]12O | – | – | – | > 100 | – | – |
| CONC[C@H]1CC[C@]2(O)[C@@H]3CC[C@@H]4C[C@@H](O)CC[C@]4(C)[C@H]3CC[C@]12C | – | – | – | 79 | – | – |
| CN(C)CCCCO/N=C/[C@H]1CC[C@]2(O)[C@@H]3CC[C@@H]4C[C@@H](O)CC[C@]4(C)[C@H]3CC[C@]12C | – | 214 | 4.7 | 2 | – | – |
| C[C@]12CC[C@H](O)C[C@H]1CC[C@@H]1[C@@H]2CC[C@]2(C)[C@@H](/C=C/C=N\OCC(=O)O)CC[C@]12O | – | – | – | > 100 | – | 40 |
| C[C@]12CC[C@H](O)C[C@H]1CC[C@@H]1[C@@H]2CC[C@]2(C)[C@@H](CC/C=N\OCCN)CC[C@]12O | – | 70 | 1.1 | 0.08 | – | – |
| CN(C)CCO/N=C/[C@H]1CC[C@]2(O)[C@@H]3CC[C@@H]4C[C@@H](O)CC[C@]4(C)[C@H]3CC[C@]12C | – | 39 | – | 1 | – | – |
| C[C@]12CC[C@H](O)C[C@H]1CC[C@@H]1[C@@H]2CC[C@]2(C)[C@@H](C=O)CC[C@]12O | 300 | 79 | 11 | – | 25 | – |

| Structure (SMILES) | Concentration giving maximal inotropic effect [1] [µM] | Emax [2] [%] | EC50 (Cavia porcellus) [µM] | IC50 [3] [µM] | IC50 [4] [µM] | inhibition [5] [%] |
| --- | --- | --- | --- | --- | --- | --- |
| C[C@]12CC[C@H](O)C[C@H]1CC[C@@H]1[C@@H]2CC[C@]2(C)[C@@H](/C=C/C=N/OCCN)CC[C@]12O | 0.3 | 155 | 0.05 | 0.02 | – | – |
| C[C@]12CC[C@H](O)C[C@H]1CC[C@@H]1[C@@H]2CC[C@]2(C)/C(=N/OCCN)CC[C@]12O | – | – | – | > 100 | – | – |
| C[C@]12CC[C@H](O)C[C@H]1CC[C@@H]1[C@@H]2CC[C@]2(C)[C@@H](/C=N/OCCN)CC[C@]12O | – | 145 | 0.62 | 0.16 | – | – |
| CN(C)CCO/N=C\C=C1/CC[C@]2(O)[C@@H]3CC[C@@H]4C[C@@H](O)CC[C@]4(C)[C@H]3CC[C@]12C | – | – | – | 12.5 | – | – |
| C[C@]12CC[C@H](O)C[C@H]1CC[C@@H]1[C@@H]2CC[C@]2(C)[C@@H](/C=C/C=C/CCN)CC[C@]12O | – | 98 | 0.38 | 0.08 | – | – |
| CN(C)CCON(C)C[C@H]1CC[C@]2(O)[C@@H]3CC[C@@H]4C[C@@H](O)CC[C@]4(C)[C@H]3CC[C@]12C | – | – | – | > 100 | – | 20 |
| C[C@]12CC[C@H](O)C[C@H]1CC[C@@H]1[C@@H]2CC[C@]2(C)[C@@H](CCCNOCCN)CC[C@]12O | – | 71 | 12 | 1 | – | – |
| C[C@]12CC[C@H](O)C[C@H]1CC[C@@H]1[C@@H]2CC[C@]2(C)[C@@H](/C=C/C=O)CC[C@]12O | – | 45 | 4 | – | 0.25 | – |
| C[C@]12CC[C@H](O)C[C@H]1CC[C@@H]1[C@@H]2CC[C@]2(C)[C@@H](C3=CC(=O)OC3)CC[C@]12O [DIGITOXIGENIN] | 3 | 200 | 0.57 | – | – | – |
| CN(C)CCONC[C@H]1CC[C@]2(O)[C@@H]3CC[C@@H]4C[C@@H](O)CC[C@]4(C)[C@H]3CC[C@]12C.Cl.Cl | 300 | 18 | – | 50 | – | – |
| CO/N=C/C(C)=C/[C@H]1CC[C@]2(O)[C@@H]3CC[C@@H]4C[C@@H](O)CC[C@]4(C)[C@H]3CC[C@]12C | – | – | – | 10 | – | – |
| CCCO/N=C/C(C)=C/[C@H]1CC[C@]2(O)[C@@H]3CC[C@@H]4C[C@@H](O)CC[C@]4(C)[C@H]3CC[C@]12C | – | – | – | > 10 | – | 40 |
| CONCCC[C@H]1CC[C@]2(O)[C@@H]3CC[C@@H]4C[C@@H](O)CC[C@]4(C)[C@H]3CC[C@]12C | – | – | – | > 100 | – | 40 |
| C[C@]12CC[C@H](O)C[C@H]1CC[C@@H]1[C@@H]2CC[C@]2(C)[C@@H](CNOCCCN)CC[C@]12O | – | 237 | 3.9 | 0.4 | – | – |
| C[C@]12CC[C@H](O)C[C@H]1CC[C@@H]1[C@@H]2CC[C@]2(C)[C@@H](/C=N/OCC(=O)O)CC[C@]12O | – | – | – | > 100 | – | 0 |
| CONC/C=C/[C@H]1CC[C@]2(O)[C@@H]3CC[C@@H]4C[C@@H](O)CC[C@]4(C)[C@H]3CC[C@]12C | – | – | – | 40 | – | – |
| CN(C)CCO/N=C/C[C@H]1CC[C@]2(O)[C@@H]3CC[C@@H]4C[C@@H](O)CC[C@]4(C)[C@H]3CC[C@]12C | – | 73 | 1.8 | 0.63 | – | – |
| CC(/C=N/OCCN(C)C)=C\[C@H]1CC[C@]2(O)[C@@H]3CC[C@@H]4C[C@@H](O)CC[C@]4(C)[C@H]3CC[C@]12C.O=C(O)/C=C/C(=O)O | 0.3 | 146 | 0.07 | 0.06 | – | – |
| C[C@]12CC[C@H](O)C[C@H]1CC[C@@H]1[C@@H]2CC[C@]2(C)[C@@H](CNOCCN)CC[C@]12O.Cl.Cl | 100 | 135 | 8 | 1.58 | – | – |
| CN(C)CCO/N=C/C=C/C=C/[C@H]1CC[C@]2(O)[C@@H]3CC[C@@H]4C[C@@H](O)CC[C@]4(C)[C@H]3CC[C@]12C.O=C(O)C(=O)O | 100 | 145 | 20 | – | 6.3 | – |
| C[C@]12CC[C@H](O)C[C@H]1CC[C@@H]1[C@@H]2CC[C@]2(C)[C@@H](/C=C/C=N/OCCO)CC[C@]12O | 300 | 179 | 39 | 6.3 | – | – |
